In ChEMBL document CHEMBL1158827, “Free-radical-scavenging and xanthine oxidase inhibitory constituents from Stereospermum personatum” (J Nat Prod, 2005):
The source made the active and inactive calls. The calls are words filed in the database; no cut-off is given here.

Key:
[1] = Antioxidant activity assessed as DPPH scavenging activity at 50 ug/ml; format: functional
Outline: (§1)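 Single-concentration screen at 50 µg/mL. Samples showing less than 10% activity at this level were not carried forward to IC50 or SC50 determination.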

[2] = molecular target: T1, Xanthine dehydrogenase/oxidase (Homo sapiens, UniProt P47989); test: Inhibition of xanthine oxidase at 50 ug/ml; outline: as §1
[3] = Antioxidant activity assessed as DPPH scavenging activity; format: functional
Outline: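 SC50 is the concentration scavenging 50% of the DPPH free radical under the assay conditions. It was obtained by linear regression over at least five concentrations, each in triplicate, and reported as the mean.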

[4] = molecular target: T1, Xanthine dehydrogenase/oxidase; test: Inhibition of xanthine oxidase at 132 uM
[5] = molecular target: T1, Xanthine dehydrogenase/oxidase; test: Inhibition of xanthine oxidase

T1 sequence (P47989 whole entry): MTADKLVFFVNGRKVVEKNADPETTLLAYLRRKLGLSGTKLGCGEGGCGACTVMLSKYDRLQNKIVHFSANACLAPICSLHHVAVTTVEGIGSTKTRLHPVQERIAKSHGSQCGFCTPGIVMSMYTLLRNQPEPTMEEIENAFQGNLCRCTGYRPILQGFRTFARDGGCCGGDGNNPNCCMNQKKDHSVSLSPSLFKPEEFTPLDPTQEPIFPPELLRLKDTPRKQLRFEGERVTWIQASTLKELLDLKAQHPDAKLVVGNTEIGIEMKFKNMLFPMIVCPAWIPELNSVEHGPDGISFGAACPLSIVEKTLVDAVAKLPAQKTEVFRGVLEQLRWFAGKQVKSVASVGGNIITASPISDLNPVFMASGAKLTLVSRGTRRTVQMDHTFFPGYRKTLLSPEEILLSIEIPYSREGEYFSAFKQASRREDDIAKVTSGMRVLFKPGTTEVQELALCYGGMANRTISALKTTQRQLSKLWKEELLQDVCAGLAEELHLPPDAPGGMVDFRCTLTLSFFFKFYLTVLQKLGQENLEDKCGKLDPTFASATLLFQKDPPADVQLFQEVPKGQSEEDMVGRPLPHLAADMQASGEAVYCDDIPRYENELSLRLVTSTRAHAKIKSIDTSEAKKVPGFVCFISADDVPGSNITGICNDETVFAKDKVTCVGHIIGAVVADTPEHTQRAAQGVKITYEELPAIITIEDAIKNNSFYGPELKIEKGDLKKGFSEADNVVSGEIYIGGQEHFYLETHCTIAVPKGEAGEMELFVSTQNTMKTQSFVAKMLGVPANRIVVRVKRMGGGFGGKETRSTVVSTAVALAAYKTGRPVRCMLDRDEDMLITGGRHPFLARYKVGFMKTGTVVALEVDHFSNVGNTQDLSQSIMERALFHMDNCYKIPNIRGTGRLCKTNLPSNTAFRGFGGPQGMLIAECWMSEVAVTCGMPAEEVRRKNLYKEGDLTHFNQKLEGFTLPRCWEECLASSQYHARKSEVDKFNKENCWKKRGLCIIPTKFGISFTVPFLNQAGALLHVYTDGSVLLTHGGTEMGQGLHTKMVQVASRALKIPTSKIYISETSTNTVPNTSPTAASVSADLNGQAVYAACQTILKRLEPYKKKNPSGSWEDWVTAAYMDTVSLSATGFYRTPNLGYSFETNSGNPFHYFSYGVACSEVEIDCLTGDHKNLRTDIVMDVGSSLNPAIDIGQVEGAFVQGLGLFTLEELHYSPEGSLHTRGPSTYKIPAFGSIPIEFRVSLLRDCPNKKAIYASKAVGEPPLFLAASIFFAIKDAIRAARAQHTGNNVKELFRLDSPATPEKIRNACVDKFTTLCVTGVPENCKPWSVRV

SMILES	Activity [2]	inhibition at 132 µM [4]	IC50 [5]	Activity [1]	SC50 [3]
COc1cc(COC/C=C/c2cc(OC)c(OC)c(OC)c2)ccc1O	Not Active				7.58 µM
Cc1c(C)c2c(c(C)c1O)CCC(C)(C(=O)O)O2 (stereo not drawn)					15.9 µM
Cc1c(CCC(C)O)ccc2c1C(=O)c1ccccc1C2=O (stereo not drawn) [STEREQUINONE H]	Not Active			inactive	
COc1cc(C[C@@H]2COC[C@@H]2C(O)c2ccc(O)c(OC)c2)ccc1O (stereo partly drawn)			111 µM		15.2 µM
COc1cc(/C=C/C(=O)O)ccc1O [FERULATE]	Not Active				32.5 µM
CC(=O)CCc1ccc2c(c1C)C(=O)c1ccccc1C2=O [STEREQUINONE F]	Not Active			inactive	

More lines, main results first:

Activity [2]	inhibition at 132 µM [4]	IC50 [5]	SMILES	Activity [1]	SC50 [3]
Not Active			COc1ccc2c(c1)C(=O)C1(O)C(=CC3=C(C)CCC3=C1C)C2=O (stereo not drawn) [STEREQUINONE I]	inactive	
Not Active			COc1ccc2c(c1)C(=O)c1c(ccc(CCC(C)=O)c1C)C2=O [STEREQUINONE G]	inactive	
	23.6%		COc1cc(C[C@]2(O)CO[C@@H](c3ccc(O)c(OC)c3)[C@@H]2CO)ccc1O [OLIVIL]		15.1 µM
Not Active			CC1=CCc2c1cc1c(c2C)C(=O)c2ccccc2C1=O [STEREQUINONE A]	inactive	
		213 µM	COc1cc(C[C@@H](CO)[C@H](CO)Cc2ccc(O)c(OC)c2)ccc1O [(+)-SECOISOLARICIRESINOL]		12.5 µM
		101 µM	COc1cc([C@H]2c3cc(O)c(OC)cc3C[C@@](O)(CO)[C@@H]2CO)ccc1O		17.4 µM
